Reference: ChEMBL document CHEMBL1131071, “Design and synthesis of brefeldin A sulfide derivatives as prodrug candidates with enhanced aqueous solubilities” (1998)

Assays:
Type in all cases: functional
Conditions in all cases: Homo sapiens
SN12C = test: Cytotoxicity against renal SN12C cancer cell cultures.
How it was run: (§1)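 Human cancer cell lines from a panel of about 55, incubated with compound for 72 h (3-day incubation). Values are single determinations or, where given with population standard deviation, two determinations.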

DU-145 = test: Cytotoxicity against prostate DU-145 cancer cell cultures.; how it was run: as §1
HCT-116 = test: Cytotoxicity against colon HCT116 cancer cell cultures.; how it was run: as §1
OVCAR-3 = test: Cytotoxicity against ovarian OVCAR-3 cancer cell cultures.; how it was run: as §1
HOP-62 = test: Cytotoxicity against lung HOP-62 cancer cell cultures.; how it was run: as §1
MDA-MB-435 = test: Cytotoxicity against breast MDA-MB-435 cancer cell cultures.; how it was run: as §1
SF-539 = test: Cytotoxicity against CNS SF-539 cancer cell cultures.; how it was run: as §1
UACC-62 = test: Cytotoxicity against melanoma UACC-62 cancer cell cultures.; how it was run: as §1

SMILES | GI50 (SN12C) | GI50 (DU-145) | GI50 (HCT-116) | GI50 (OVCAR-3) | GI50 (HOP-62) | GI50 (MDA-MB-435) | GI50 (SF-539) | GI50 (UACC-62)
C[C@H]1CCC/C=C/[C@@H]2C[C@H](O)C[C@H]2[C@H](O)[C@H](SCC(=O)O)CC(=O)O1 | 39 µM | 38 µM | 23 µM | 30000 nM | 30 µM | 42 µM | 34 µM | 33000 nM
COC(=O)CS[C@@H]1CC(=O)O[C@@H](C)CCC/C=C/[C@@H]2C[C@H](O)C[C@H]2[C@@H]1O | 32 µM | 30 µM | 19 µM | 27000 nM | 28 µM | 30 µM | 24 µM | 6800 nM
COC(=O)CS(=O)(=O)[C@@H]1CC(=O)O[C@@H](C)CCC/C=C/[C@@H]2C[C@H](O)C[C@H]2[C@@H]1O | 3.3 µM | 6 µM | 3.7 µM | 3200 nM | 5.1 µM | 5.5 µM |  | 5000 nM
COc1ccc(S[C@@H]2CC(=O)O[C@@H](C)CCC/C=C/[C@@H]3C[C@H](O)C[C@H]3[C@@H]2O)cc1 | 30 µM | 36 µM | 33 µM | 22000 nM | 24 µM | 19 µM | 26 µM | 29000 nM
C[C@H]1CCC/C=C/[C@@H]2C[C@H](O)C[C@H]2[C@H](O)[C@H](SCC(O)CO)CC(=O)O1 (stereo not given in full) | 34 µM | 18 µM | 36 µM | 22000 nM | 33 µM | 36 µM | 32 µM | 16000 nM
C[C@H]1CCC/C=C/[C@@H]2C[C@H](OC(=O)CCCC(=O)O)C[C@H]2[C@H](O)/C=C/C(=O)O1 | 32 µM | 30 µM | 21 µM | 20000 nM | 33 µM | 11 µM | 22 µM | 
C[C@H]1CCC/C=C/[C@@H]2C[C@H](OC(=O)CCC(=O)O)C[C@H]2[C@H](O)/C=C/C(=O)O1 |  | 6.8 µM | 17 µM | 3300 nM | 3.4 µM |  |  | 1900 nM
C[C@H]1CCC/C=C/[C@@H]2C[C@H](O)C[C@H]2[C@H](O)C(O)C(O)C(=O)O1 (stereo not given in full) | 2.7 µM | 6.7 µM | 3.4 µM | 2400 nM | 5 µM | 3.8 µM | 0.68 µM | 1600 nM
C[C@H]1CCC/C=C/[C@@H]2C[C@H](OC(=O)CCC(=O)O)C[C@H]2[C@H](OC(=O)CCC(=O)O)/C=C/C(=O)O1 | > 100 µM | > 100 µM | > 100 µM | > 100000 nM | > 100 µM | > 100 µM | > 100 µM | > 100000 nM
C[C@H]1CCC/C=C/[C@@H]2C[C@H](O)C[C@H]2[C@H](O)[C@H](SCCN)CC(=O)O1 |  |  | 3.5 µM | 2200 nM | 3.9 µM | 3.3 µM | 4.9 µM | 2700 nM
C[C@H]1CCC/C=C/[C@@H]2C[C@H](O)C[C@H]2[C@H](O)[C@H](Sc2ccc(O)cc2)CC(=O)O1 | 4.4 µM | 6.3 µM | 2.5 µM | 2400 nM | 3.2 µM | 3.3 µM | 5.1 µM | 4800 nM
C[C@H]1CCC/C=C/[C@@H]2C[C@H](O)C[C@H]2[C@H](O)[C@H]([S+]([O-])CCN)CC(=O)O1 (stereo not given in full) | 0.12 µM | 0.17 µM | 0.086 µM | 82 nM | 0.15 µM | 0.055 µM | 0.02 µM | 21 nM
C[C@H]1CCC/C=C/[C@@H]2C[C@H](O)C[C@H]2[C@H](O)[C@H]([S+]([O-])CCO)CC(=O)O1 (stereo not given in full) | 0.65 µM | 0.26 µM | 0.21 µM | 190 nM | 0.29 µM | 0.09 µM | 0.058 µM | 64 nM
C[C@H]1CCC/C=C/[C@@H]2C[C@H](O)C[C@H]2[C@H](O)[C@H](SCCN(C)C)CC(=O)O1 | 1.4 µM | 2.4 µM | 0.75 µM | 540 nM | 0.54 µM | 0.5 µM | 0.39 µM | 430 nM
C[C@H]1CCC/C=C/[C@@H]2C[C@H](O)C[C@H]2[C@H](O)[C@H]([S+]([O-])c2ccc(O)cc2)CC(=O)O1 (stereo not given in full) | 0.05 µM | 0.118 µM | 0.026 µM | 25 nM | 0.088 µM | 0.042 µM | 0.017 µM | 30 nM
C[C@H]1CCC/C=C/[C@@H]2C[C@H](O)C[C@H]2[C@H](O)[C@H]([S+]([O-])CC(N)C(=O)O)CC(=O)O1 (stereo not given in full) | 0.16 µM | 0.43 µM | 0.089 µM | 50 nM | 0.7 µM | 0.05 µM | 0.039 µM | 38 nM
C[C@H]1CCC/C=C/[C@@H]2C[C@H](O)C[C@H]2[C@H](O)[C@H]([S+]([O-])CCN(C)C)CC(=O)O1 (stereo not given in full) | 0.15 µM | 0.48 µM | 0.28 µM | 140 nM | 0.35 µM | 0.41 µM | 0.3 µM | 71 nM
C[C@H]1CCC/C=C/[C@@H]2C[C@H](OC(=O)CCCC(=O)O)C[C@H]2[C@H](OC(=O)CCCC(=O)O)/C=C/C(=O)O1 | > 100 µM | > 100 µM | > 100 µM | > 100000 nM | > 100 µM | > 100 µM | > 100 µM | > 100000 nM
C[C@H]1CCC/C=C/[C@@H]2C[C@H](O)C[C@H]2[C@H](O)[C@H](SCCO)CC(=O)O1 | 33 µM | 30 µM | 19 µM | 27000 nM | 34 µM | 34 µM | 23 µM | 40000 nM
